Measured values reported in PubChem BioAssay AID1040 (The Scripps Research Institute Molecular Screening Center, 2008).
The whole screen tested about 200,000 compounds, of which about 2,000 (1%) were called active. For the sample, actives were picked, then their nearest neighbours and some compounds at random. A number with no mark means an inactive call.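 How the source made its calls: active means inhibition above the campaign mean inhibition of all tested compounds plus 3 SD (cut at about 20% in these data); inactive means the rest.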

target: Neuropeptide Y receptor type 1 (Homo sapiens) (UniProt P25929); assay: NPY-Y1 receptor antagonists, primary screen, cell-based (AID 1040); details: HEK293-CNG Y1 cells, membrane potential fluorescence; at 3.6 µM; active compounds read high; NPY at EC95, then isoproterenol;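 further: 0% = DMSO wells given NPY plus isoproterenol and 100% = isoproterenol alone without NPY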
Sequence (P25929 whole entry, looked up): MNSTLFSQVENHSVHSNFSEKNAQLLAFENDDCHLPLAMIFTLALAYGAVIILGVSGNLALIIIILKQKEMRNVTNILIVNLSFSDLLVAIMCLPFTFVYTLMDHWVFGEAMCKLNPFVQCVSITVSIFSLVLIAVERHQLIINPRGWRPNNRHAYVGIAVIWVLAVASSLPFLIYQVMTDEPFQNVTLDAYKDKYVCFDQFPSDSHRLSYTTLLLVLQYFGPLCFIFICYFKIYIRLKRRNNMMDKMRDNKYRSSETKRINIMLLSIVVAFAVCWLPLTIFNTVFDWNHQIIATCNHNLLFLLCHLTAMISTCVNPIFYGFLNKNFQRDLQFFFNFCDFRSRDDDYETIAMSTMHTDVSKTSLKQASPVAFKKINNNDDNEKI
Outline: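 Material: Y1- and CNG-channel-expressing HEK293 cells / Probe or stimulus: NPY 25 nM then isoproterenol 1 µM plus Ro 20-1724 25 µM / Doses: 3.6 µM single dose, DMSO 0.4% / Schedule: compound incubation 1 h at room temperature, readout 45 min post-stimulation / Signal: membrane potential fluorescence / Benchmarks: isoproterenol-only wells as full block versus NPY-plus-isoproterenol wells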

SMILES	inhibition
Cc1ccc(S(=O)(=O)NCCSc2ccccc2)cc1[N+](=O)[O-]	20.1%
Cc1nc(-c2ccccc2)sc1C(=O)/C=C/N(C)C	6.13%
CCOc1ccc(C(CCc2ccccc2)NC(=O)c2ccc(OC)c(OC)c2)cc1OCC (stereo not drawn)	-0.85%
COc1ccc(-n2cnc3cc(NCc4ccco4)ccc32)cc1	-4.2%
C=C(C)Cn1c(SCC(=O)NCc2ccco2)nc2sc3c(c2c1=O)CCC3	8.57%
Cc1nc(Cl)c2oc3ccccc3c2n1	3.46%
C/C(=N\NC(=S)NCc1ccccc1)C1CCCCC1	3.71%
CCC1(CC)NC(=O)N(CC(=O)OCC(=O)NC(=O)c2ccccc2)C1=O	1.96%
ClC1(Cl)CC1CSc1ncn[nH]1 (stereo not drawn)	3.1%
C/C(=N\NC(=S)NCc1ccccc1)c1ccc(Cl)cc1	21.7% (active)
O=C(CC1SCCNC1=O)Nc1ccc(Cl)cc1 (stereo not drawn)	6.74%
CCS(=O)(=O)Nc1ccc(C2=NN(C(C)=O)C(c3cccs3)C2)cc1 (stereo not drawn)	-0.01%
N=c1c2c(-c3ccccc3)c(-c3ccccc3)oc2ncn1Cc1ccco1	25.5% (active)
CCOc1ccc(S(=O)(=O)NCCSc2ccccc2)cc1	28.4% (active)
O=S(=O)(Nc1ccc2cn[nH]c2c1)c1ccccc1	-1.06%
c1ccc(-c2oc3ncnc(N4CCOCC4)c3c2-c2ccccc2)cc1	4.24%
Cn1c(-c2ccccc2)c[n+]2c1CCCCC2	6%
Fc1ccc(-c2nnc(CSc3nnc(-c4ccc5c(c4)OCO5)o3)o2)cc1	29.9% (active)
CCN1CCN(CCNC(=O)c2ccc(/C=C3/Sc4ccccc4N(Cc4cccc(C)c4)C3=O)cc2)CC1	23.1% (active)
CCc1nc(Nc2ccc3nccnc3c2)c2oc3ccccc3c2n1	-0.08%
CCOc1cccc(SCc2noc(C(=O)NC(C)C)c2C(=O)O)c1	11%
CCCc1ccc(OCC(=O)NNC(=S)NC(=O)c2ccco2)cc1	10.6%
O=C1c2cccc3cccc(c23)C(=O)N1CCCCCc1n[nH]c(=S)o1	5.39%
COc1ccccc1N1CCN(C(=O)CN(Cc2ccc(Cl)cc2)S(C)(=O)=O)CC1	20.4% (active)
CC(=O)c1cnc(SCC(=O)O)nc1C	-4%

SMILES	inhibition
OCCCN1c2ccccc2Nc2nnc(-c3ccccc3)cc21	-7.91%
COc1cccc(CNCCc2c[nH]c3ccccc23)c1OCc1ccccc1F	21.9% (active)
O=C(c1cccc(C(=O)N2CCc3ccccc32)n1)N1CCc2ccccc21	10.5%
Cc1ccc(CNC(=O)C2CCCN(S(C)(=O)=O)C2)cc1 (stereo not drawn)	0.15%
O=C(c1ccc(Cl)cc1)c1ccc(OCC(O)CN2CCCCC2)cc1 (stereo not drawn)	6.02%
Cc1ccc(C(=O)N/C(=C/c2ccc(-c3cccc([N+](=O)[O-])c3)o2)C(=O)NCCCN(C)C)cc1	27.8% (active)
Cc1ccc(OCC(=O)NC(C)c2ccccc2)c([N+](=O)[O-])n1 (stereo not drawn)	19.9%
CCC(=O)c1ccc(N2CCN(C(=O)c3cc([N+](=O)[O-])ccc3F)CC2)c(F)c1	-2.39%
O=C(NCCNc1ccc([N+](=O)[O-])cc1)c1cccc2c(Br)cccc12	10.2%
CCOC(=O)c1cnn(Cc2ccccc2Cl)c1N	-2.37%
COc1ccc(C(=O)Nc2c(Cl)cc(Cl)cc2C(=O)N2CCC(C)CC2)cc1	7.28%
CCc1ccc(OCC(=O)OCC(=O)c2c(N)n(C)c(=O)n(C)c2=O)cc1	-0.61%
COc1cc(OC)c(NC(=O)c2ccc(Br)o2)cc1Cl	0%
N#Cc1c(N)nc2c3c(sc(=N)c2c1N)NC(=O)CC3c1ccccc1Cl (stereo not drawn)	1.18%
Cc1ccc(OCC(=O)Nn2cnc3ccccc32)cc1	8.06%
O=C(NCCCN1CCOCC1)c1cnn2c(-c3ccccc3)cc(-c3ccccc3)nc12	30.1% (active)
Cc1ccc(SCC(=O)c2sc(-c3ccccc3)nc2C)cc1	8.05%
COc1ccc(-c2oc3ncn(Cc4ccco4)c(=N)c3c2-c2ccc(OC)cc2)cc1	31.4% (active)
O=S(=O)(NCCSc1ccccn1)c1ccc(Cl)cc1	7.92%
O=C(/C=C/c1ccco1)Nc1cccc(-c2nc3ccccc3[nH]2)c1	20.3% (active)
Cc1ccc(C(C(=O)NCc2ccco2)N(CC2CCCO2)C(=O)Cn2nnc3ccccc32)cc1 (stereo not drawn)	2.99%
CS(=O)(=O)N(CC(=O)N1CCCC1)Cc1ccccc1	1.29%
COc1ccc2c3c(c(=O)oc2c1OCC(=O)C(C)(C)C)CCCC3	10.2%
COc1ccc(-c2[nH]ncc2/C=N/NC(=O)c2cc(Br)ccc2O)c(OC)c1	4.29%
CC(Oc1ccc2ccccc2c1)C(=O)NNC(=S)NC(=O)c1ccco1 (stereo not drawn)	21.9% (active)

SMILES	inhibition
O=C(CN1CCN(c2ncc(C(F)(F)F)cc2Cl)CC1)Nc1ccc2c(c1)OCO2	23.8% (active)
CCC1CCCCN1C(=O)CSc1nc2c(c(=O)n(C)c(=O)n2C)n1C (stereo not drawn)	4.16%
CC(C)C(c1nnnn1C1CCCC1)N1CCN(c2ccccc2F)CC1 (stereo not drawn)	10.8%
COc1ccc(C)c(Cn2c(-c3nonc3N)nc3ccccc32)c1	20.2% (active)
Cc1cc(C)c(OCCN2CC(C)OC(C)C2)c(Br)c1 (stereo not drawn)	9.03%
O=C(Nc1ccc(NC(=O)c2ccco2)c(Cl)c1)c1cccc([N+](=O)[O-])c1	0.59%
CC(=O)NCCC(=O)Nc1nc(C)c(Cc2ccc3c(c2)OCO3)s1	3.53%
O=[N+]([O-])c1cccc(C2=NCCS2)c1	2.43%
Cc1ccc(C(=O)N2CCCC(c3ccccc3)=N2)cc1	0.71%
Cc1ccc(C(=O)N/C(=C/c2cccs2)C(=O)N2CCCCC2)cc1	0.27%
CCOC(=O)c1cccnc1NC(=O)c1ccncc1	-1.05%
CC1COc2ccccc2N1C(=O)c1cccnc1Cl (stereo not drawn)	1.41%
O=C(CSc1nc2cc3c(cc2c(=O)n1CCC1=CCCCC1)OCO3)NCc1ccco1	26.8% (active)
CCN(CC)S(=O)(=O)c1ccc(Cl)c(NC(=O)c2ccncc2)c1	1.54%
COc1ccc(-c2nn(-c3ccccc3)cc2CN2CCCO2)c(F)c1	3.17%
O=C(Nc1ccc(N2C(=O)c3cccc4cccc(c34)C2=O)cc1)c1ccc(N2CCCCC2)c([N+](=O)[O-])c1	-0.12%
O=c1c2ccccc2c(-c2ccccc2)nn1Cc1ccccc1	0.35%
COc1ccc2nc(Nc3nc4ccc(NC(C)=O)cc4s3)sc2c1	-4.47%
Cc1occc1C(=O)N1CCCc2ccccc21	1.99%
CC(=O)Oc1ccccc1C1=NN(C(C)=O)C(c2ccccc2)C1 (stereo not drawn)	1.31%
O=S(=O)(O)c1nc2ccccc2n1Cc1ccc(Cl)cc1Cl	-2.49%
O=C(CN1C(=O)NC2(CCCC2)C1=O)NCC1CCCO1 (stereo not drawn)	-1.75%
Cc1ccc(C)c(NC(=S)NCC(c2cccnc2)N2CCOCC2)c1 (stereo not drawn)	0.28%
O=C(NC(c1ccccc1)c1ccccc1)N1CCN(CCO)CC1	3.34%
CN(C)S(=O)(=O)c1cc(NC(=O)CN2C(=O)NC3(CCCc4ccccc43)C2=O)ccc1Cl (stereo not drawn)	-4.16%

SMILES	inhibition
O=C(O)/C(=C/c1cccnc1)NC(=O)c1ccccc1	-1.58%
O=C(NCc1ccncc1)NC12CC3CC(CC(C3)C1)C2	-6.14%
O=C(C1CCCN1S(=O)(=O)c1ccc(Br)cc1)N1CCOCC1 (stereo not drawn)	-0.15%
N#C/C(=C\c1ccc(-c2cccc([N+](=O)[O-])c2)o1)C(=O)NCCN1CCOCC1	0.61%
COC(=O)C1=C(C)N(c2ccc(C)cc2)/C(=C/c2ccc(O)cc2)C1=O	2.2%
C=CCOC(=O)C1=C(C)OC(N)=C(C#N)C1c1ccc(F)cc1 (stereo not drawn)	-1.17%
COc1ccccc1N(C(=O)Cn1nnc2ccccc21)C(C(=O)NCc1ccco1)c1ccc(C)o1 (stereo not drawn)	21.5% (active)
CCCN(CC(=O)Nc1ccc(C(N)=O)cc1)CC(=O)Nc1ccccc1C	-0.18%
CCCCCCC(=O)Nc1nc(C)c(-c2csc(Nc3cc(Cl)ccc3OC)n2)s1	11.2%
COc1ccccc1NC(=O)CSc1nc2sc(C)c(C)c2c(=O)n1Cc1ccco1	9.58%
CCC(=O)c1c[nH]c(C(=O)NCC2CCCO2)c1 (stereo not drawn)	55.6% (active)
Cc1ccc(Cn2c(NC(=O)c3ccco3)nc3ccccc32)cc1	24.1% (active)
O=C1C(=O)N(c2ccccc2)c2ccccc21	7.08%
O=C(c1cc(-c2ccc(O)cc2)on1)N1CCCc2ccccc21	25.5% (active)
COc1ccc(-n2nc(C(=O)Nc3cc(OC)c(OC)c(OC)c3)c3ccccc3c2=O)c(OC)c1	1.85%
CCS(=O)(=O)n1nc(-c2ccc(OC)cc2)nc1SC	3.74%
Cc1cccc(OCC(=O)Nc2ccccc2F)c1	5.47%
O=C(Nn1c(SCc2ccc([N+](=O)[O-])cc2)nc2ccccc2c1=O)c1ccc(F)cc1	3.79%
CCC(c1nnnn1C1CCCC1)N(Cc1cccs1)Cc1cc2cccc(C)c2[nH]c1=O (stereo not drawn)	20.4% (active)
CCCCCCn1c(CN2CCCCC2)nc2c1c(=O)n(C)c(=O)n2C	11.1%
O=C(NC(=S)Nc1cccc(-c2ccc(CO)o2)c1)c1cccs1	4.06%
O=S(=O)(O)c1nc2ccccc2n1Cc1ccc(Cl)cc1	21.2% (active)
OC(COCC1COc2ccccc2O1)CN1CCN(c2ccc(F)cc2)CC1 (stereo not drawn)	-9.16%
